Data reported in ChEMBL document CHEMBL5370639, “Structure-Based Lead Optimization of Enterovirus D68 2A Protease Inhibitors” (J Med Chem, 2023).
pEC50, pIC50, pKi: −log10 of the molar value.

Tests used:
[1] = Cytotoxicity against human RD cells assessed as reduction in cell viability by neutral red staining based CPE assay; type: toxicity; details: RD cells
Summary of the method: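 Uninfected RD cells, grown overnight to ~90% confluency, treated with compound under otherwise the same handling as the antiviral assay. Viability by neutral red uptake (66 μg/mL, 2 h, absorbance 540 nm). CC50 from best-fit dose-response curve; mean ± SD of two independent experiments, three repeats each.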

[2] = system: enterovirus D68; assay: Antiviral activity against enterovirus D68 US/MO/14-18947 infected in human RD cells assessed as reduction in virus induced cytopathic effect by neutral red staining based CPE assay; type: functional, organism-based; details: Enterovirus D, US/MO/14-18947, RD
Summary of the method: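 RD cells seeded overnight to ~90% confluency, washed with PBS containing Mg/Ca, infected with virus in DMEM/2% FBS/30 mM MgCl2 for at least 1 h at 33 °C, then compound added. Cells stained with 66 μg/mL neutral red for 2 h; uptake read at 540 nm. EC50 from dose-response fit; mean ± SD of two independent experiments, three repeats each.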

[3] = Inhibition of Enterovirus D68 US/KY/14-18953 2A protease expressed in Escherichia coli BL21(DE3) using Dabcyl-KIRIVNT/GPGEGGE-Edans as substrate incubated for 2 hrs by FRET assay
[4] = Binding affinity to Enterovirus D68 US/KY/14-18953 2A protease expressed in Escherichia coli BL21(DE3) assessed as inhibition constant using Dabcyl-KIRIVNT/GPGEGGE-Edans as substrate incubated for 2 hrs by FRET assay
Summary of the method: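 Progression-curve kinetics: FRET substrate at 40 μM final in 50 mM Tris pH 7.0, 100 mM NaCl, 2 mM DTT, 10% glycerol with varying inhibitor; reaction started by adding 2Apro to 0.4 μM final. Fluorescence (ex 360/40, em 460/40 nm) read every 71 s for 2 h at 30 °C. Curves fitted by the Morrison equation or an earlier-described equation.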

Structure (SMILES) | CC50 [1] [nM] | pEC50 [2] | pIC50 [3] | pKi [4]
CCC[C@H](NC(=O)[C@@H]1[C@H]2CCC[C@H]2CN1C(=O)[C@@H](NC(C)=O)C(C)(C)C)C(=O)C(=O)NC1CC1 | > 150000 | 5.33 | 6.03 | 
CC(C)(C)Oc1ccc(C[C@H](NC(=O)[C@@H]2[C@H]3CCC[C@H]3CN2C(=O)[C@@H](NC(=O)CC23CC4CC(CC(C4)C2)C3)C(C)(C)C)C(=O)C(=O)NC2CC2)cc1 | 9790 | 5.76 | 6.74 | 
CCC[C@H](NC(=O)[C@@H]1[C@H]2CCC[C@H]2CN1C(=O)[C@@H](NC(=O)NC12CC3CC(CC(C3)C1)C2)C(C)(C)C)C(=O)C(=O)NC1CC1 | 42200 | 6.15 | 6.80 | 
CC(C)C[C@H](NC(=O)[C@@H]1[C@H]2CCC[C@H]2CN1C(=O)[C@@H](NC(=O)CC12CC3CC(CC(C3)C1)C2)C(C)(C)C)C(=O)C(=O)NC1CC1 | 26300 | 6.59 | 6.59 | 
CCC[C@H](NC(=O)[C@@H](NC(=O)[C@@H](NC(=O)CC12CC3CC(CC(C3)C1)C2)C(C)(C)C)C1CCCCC1)C(=O)C(=O)NC1CC1 | 1840 | < 5.74 |  | 
CCC[C@H](NC(=O)[C@@H]1[C@H]2CCC[C@H]2CN1C(=O)[C@@H](NC(=O)CC1CCCC1)C(C)(C)C)C(=O)C(=O)NC1CC1 | > 150000 | 6.15 | 7.00 | 
CC(C)(C)[C@H](NC(=O)CC12CC3CC(CC(C3)C1)C2)C(=O)N1C[C@@H]2CCC[C@@H]2[C@H]1C(=O)N[C@H](C(=O)C(=O)NC1CC1)c1ccccc1 | 35800 | 6.24 | 6.64 | 
CCC[C@H](NC(=O)[C@@H]1[C@H]2CCC[C@H]2CN1C(=O)OCc1ccccc1)C(=O)C(=O)NC1CC1 | > 150000 | 4.59 | 5.36 | 
CCC[C@@H](C#N)NC(=O)[C@@H]1[C@H]2CCC[C@H]2CN1C(=O)[C@@H](NC(=O)CC12CC3CC(CC(C3)C1)C2)C(C)(C)C | > 150000 | 5.41 | 5.88 | 
CCC[C@H](NC(=O)[C@@H]1[C@H]2CCC[C@H]2CN1C(=O)[C@@H](NC(=O)CC1CCC(F)(F)CC1)C(C)(C)C)C(=O)C(=O)NC1CC1 | > 50000 | 6.12 | 6.85 | 
CC(C)(C)[C@H](NC(=O)CC12CC3CC(CC(C3)C1)C2)C(=O)N1C[C@@H]2CCC[C@@H]2[C@H]1C(=O)N[C@@H](CC1CC1)C(=O)C(=O)NC1CC1 | 34900 | 6.64 | 6.85 | 
CCC[C@H](NC(=O)[C@@H]1[C@H]2CCC[C@H]2CN1C(=O)[C@@H](NC(=O)CC1C2CC3CC(C2)CC1C3)C(C)(C)C)C(=O)C(=O)NC1CC1 (some centres undefined) | > 150000 | 6.74 | 6.92 | 
CCC[C@H](NC(=O)[C@@H]1[C@H]2CCC[C@H]2CN1C(=O)[C@@H](NC(=O)[C@@H](NC(=O)OCc1ccccc1)C1CCCCC1)C(C)(C)C)C(=O)C(=O)NC1CC1 | > 150000 | 6.08 | 6.44 | 
CCC[C@H](NC(=O)[C@@H]1[C@H]2CCC[C@H]2CN1C(=O)[C@@H](NC(=O)OCc1ccccc1)C(C)(C)C)C(=O)C(=O)NC1CC1 | > 150000 | 5.54 | 6.12 | 
CCC[C@H](NC(=O)[C@@H]1[C@H]2CCC[C@H]2CN1C(=O)[C@@H](NC(=O)NC(C)(C)C)C(C)(C)C)C(=O)C(=O)NC1CC1 |  |  | 5.94 | 
CC(C)[C@H](NC(=O)[C@@H]1[C@H]2CCC[C@H]2CN1C(=O)[C@@H](NC(=O)CC12CC3CC(CC(C3)C1)C2)C(C)(C)C)C(=O)C(=O)NC1CC1 | > 150000 | 6.80 | 7.05 | 
CCC[C@H](NC(=O)[C@@H]1[C@H]2CCC[C@H]2CN1C(=O)[C@@H](NC(=O)CC12CC3CC(CC(C3)C1)C2)C(C)(C)C)C(=O)C(=O)NC1CC1 | 36200 | 6.80 | 7.10 | 7.23
